Laboratory results published in ChEMBL document CHEMBL4190349, “Synthesis and 2D-QSAR studies of neolignan-based diaryl-tetrahydrofuran and -furan analogues with remarkable activity against Trypanosoma cruzi and assessment of the trypanothione reductase activity” (Eur J Med Chem, 2017).
Active and inactive are the calls of the source. The calls are words filed in the database; no cut-off is given here.

Tested on: Trypanosoma cruzi
Test: Antitrypanosomal activity against Trypanosoma cruzi Y trypomastigotes
Type: functional, organism-based
Settings: not given
Procedure, shortened: (§1)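 Y strain trypomastigotes plated at 1×10^6 parasites/mL and exposed to serial concentrations of 500 to 3.75 µM. After 24 h, parasites were removed and counted in a Neubauer chamber. EC50 comes from dose-response curves.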

Compound | EC50
COc1ccc(-c2ccc(-c3ccccc3)o2)c(OC)c1 | 35.9 µM
COc1ccc(-c2ccc(-c3ccccc3)o2)cc1 | 19.2 µM
COc1cccc(C2CCC(c3ccccc3)O2)c1 (stereo unspecified) | 34.2 µM
COc1ccc(C(=O)CCC(=O)c2ccccc2)c(OC)c1 | 1.76 µM
COc1cc(C(O)C#CC(O)c2ccccc2)cc(OC)c1OC (stereo unspecified) | 97.1 µM
O=C(Cn1ccnc1[N+](=O)[O-])NCc1ccccc1 [BENZNIDAZOLE] | 0.04 µM
COc1cc(OC)cc(-c2ccc(-c3ccccc3)o2)c1 | 4.08 µM
COc1cccc(-c2ccc(-c3ccccc3)o2)c1 | 34.2 µM
COc1ccc(-c2ccc(-c3ccccc3)o2)cc1OC | 32.6 µM
COc1cc(OC)cc(C(=O)CCC(=O)c2ccccc2)c1 | 15.9 µM
COc1ccc(C2CCC(c3ccccc3)O2)c(OC)c1 (stereo unspecified) | 1.05 µM

Tested on: not listed separately
Test: Selectivity index, ratio of CC50 for cytotoxicity in C57BL/6 spleen cells to EC50 for Antitrypanosomal activity against Trypanosoma cruzi Tulahuen trypomastigotes
Type: toxicity, cell-based
Settings: C57BL/6, mouse, read-out: Ratio CC50/EC50

Compound | selectivity ratio
OC(CCC(O)c1ccccc1)c1ccccc1 (stereo unspecified) | 5
COc1cc(OC)cc(C(O)C#CC(O)c2ccccc2)c1 (stereo unspecified) | 15.8
O=C(CCC(=O)c1ccccc1)c1ccccc1 | 1.1
COc1cc(C(O)CCC(O)c2ccccc2)cc(OC)c1OC (stereo unspecified) | 1.5
COc1ccc(C(O)CCC(O)c2ccccc2)c(OC)c1 (stereo unspecified) | 11.9
c1ccc(-c2ccc(-c3ccccc3)o2)cc1 | 9.2

Tested on: Trypanosoma cruzi
Test: Antitrypanosomal activity against Trypanosoma cruzi Tulahuen amastigotes expressing beta-galactosidase gene infected in LLC-MK2 cells incubated for 4 days after 4 hrs post infection by beta-galactosidase mediated CPRG substrate hydrolysis assay
Type: functional, organism-based
Settings: in the assay text read “24 hrs post infection” for “4 hrs post infection”
Procedure, shortened: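 LLC-MK2 cells in phenol-red-free RPMI 1640 with 5% FBS, seeded at 2×10^4 cells/mL for 24 h. Infected with Tulahuen lacZ trypomastigotes (3:1 parasite:cell) at 37°C and washed at 4 h. Compounds (500 to 0.24 µM) added 24 h post-infection for 4 days at 37°C. After washing, Triton X-100/100 µM CPRG lysis, 4 h at 37°C, A570. Untreated infected wells were controls.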

Compound | EC50
COc1ccc(-c2ccc(-c3ccccc3)o2)c(OC)c1 | 19 µM
COc1ccc(-c2ccc(-c3ccccc3)o2)cc1 | 127 µM
COc1cccc(C2CCC(c3ccccc3)O2)c1 (stereo unspecified) | 126 µM
COc1cc(OC)cc(-c2ccc(-c3ccccc3)o2)c1 | 133 µM
COc1cccc(-c2ccc(-c3ccccc3)o2)c1 | 126 µM
COc1ccc(-c2ccc(-c3ccccc3)o2)cc1OC | 126 µM
COc1ccc(C2CCC(c3ccccc3)O2)c(OC)c1 (stereo unspecified) | 19.8 µM

Tested on: not listed separately
Test: Cytotoxicity in C57BL/6 mouse spleen cells assessed as reduction in cell viability incubated for 24 hrs by propidium iodide staining based flow cytometry
Settings: not given
Procedure, shortened: (§2)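 Spleen cells from C57BL/6 mice, after red-cell lysis with Tris–NH4Cl, in RPMI with 5% FBS, seeded at 6.5×10^6/mL. Exposed 24 h at 37°C to 250 to 1.50 µM. Stained with 10 µg/mL propidium iodide and read by flow cytometry. 1% Tween 20 was the death control. Run in triplicate.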

Compound | CC50 at 24 h
OC(CCC(O)c1ccccc1)c1ccccc1 (stereo unspecified) | 166 µM
COc1cc(OC)cc(C(O)C#CC(O)c2ccccc2)c1 (stereo unspecified) | 78.6 µM
O=C(CCC(=O)c1ccccc1)c1ccccc1 | 220 µM
COc1cc(C(O)CCC(O)c2ccccc2)cc(OC)c1OC (stereo unspecified) | 115 µM
COc1ccc(C(O)CCC(O)c2ccccc2)c(OC)c1 (stereo unspecified) | 236 µM
c1ccc(-c2ccc(-c3ccccc3)o2)cc1 | 194 µM

Tested on: not listed separately
Test: Cytotoxicity in C57BL/6 mouse spleen cells assessed as reduction in cell viability up to 250 uM incubated for 24 hrs by propidium iodide staining based flow cytometry
Settings: not given
Procedure, shortened: as §2

Compound | Activity
COc1ccc(-c2ccc(-c3ccccc3)o2)c(OC)c1 | Non-Toxic
COc1ccc(C(O)CCC(O)c2ccccc2)cc1 (stereo unspecified) | Non-Toxic
COc1ccc(-c2ccc(-c3ccccc3)o2)cc1 | Non-Toxic
COc1cccc(C2CCC(c3ccccc3)O2)c1 (stereo unspecified) | Non-Toxic
COc1cc(C(=O)CCC(=O)c2ccccc2)cc(OC)c1OC | Non-Toxic
COc1cc(OC)cc(C(O)CCC(O)c2ccccc2)c1 (stereo unspecified) | Non-Toxic
COc1ccc(C2CCC(c3ccccc3)O2)cc1 (stereo unspecified) | Non-Toxic
COc1ccc(C(=O)CCC(=O)c2ccccc2)c(OC)c1 | Non-Toxic
COc1ccc(C(=O)CCC(=O)c2ccccc2)cc1OC | Non-Toxic
COc1cc(C(O)C#CC(O)c2ccccc2)cc(OC)c1OC (stereo unspecified) | Non-Toxic
COc1cc(C2CCC(c3ccccc3)O2)cc(OC)c1OC (stereo unspecified) | Non-Toxic
COc1ccc(C(O)C#CC(O)c2ccccc2)cc1 (stereo unspecified) | Non-Toxic
COc1cc(OC)cc(C2CCC(c3ccccc3)O2)c1 (stereo unspecified) | Non-Toxic
COc1cc(OC)cc(-c2ccc(-c3ccccc3)o2)c1 | Non-Toxic
COc1cccc(C(O)C#CC(O)c2ccccc2)c1 (stereo unspecified) | Non-Toxic
OC(C#CC(O)c1ccccc1)c1ccccc1 (stereo unspecified) | Non-Toxic
COc1cccc(-c2ccc(-c3ccccc3)o2)c1 | Non-Toxic
COc1cc(-c2ccc(-c3ccccc3)o2)cc(OC)c1OC | Non-Toxic
COc1ccc(C(O)C#CC(O)c2ccccc2)cc1OC (stereo unspecified) | Non-Toxic
COc1ccc(C(O)CCC(O)c2ccccc2)cc1OC (stereo unspecified) | Non-Toxic
COc1ccc(-c2ccc(-c3ccccc3)o2)cc1OC | Non-Toxic
c1ccc(C2CCC(c3ccccc3)O2)cc1 (stereo unspecified) | Non-Toxic
COc1cc(OC)cc(C(=O)CCC(=O)c2ccccc2)c1 | Non-Toxic
COc1cccc(C(=O)CCC(=O)c2ccccc2)c1 | Non-Toxic
COc1ccc(C2CCC(c3ccccc3)O2)cc1OC (stereo unspecified) | Non-Toxic
COc1ccc(C(=O)CCC(=O)c2ccccc2)cc1 | Non-Toxic
COc1ccc(C2CCC(c3ccccc3)O2)c(OC)c1 (stereo unspecified) | Non-Toxic
COc1cccc(C(O)CCC(O)c2ccccc2)c1 (stereo unspecified) | Non-Toxic
COc1ccc(C(O)C#CC(O)c2ccccc2)c(OC)c1 (stereo unspecified) | Non-Toxic

Tested on: Trypanosoma cruzi
Test: Antitrypanosomal activity against Trypanosoma cruzi Y trypomastigotes assessed as induction of parasite lysis
Type: functional, organism-based
Settings: not given
Procedure, shortened: as §1

Compound | EC50
COc1cc([C@@H]2O[C@@H](c3cc(OC)c(OC)c(OC)c3)[C@H](C)[C@H]2C)cc(OC)c1OC [GRANDISIN] | 3.7 µM
COc1ccc([C@H]2O[C@@H](c3ccc(OC)c(OC)c3)[C@H](C)[C@H]2C)cc1OC [VERAGUENSIN] | 2.3 µM

Tested on: Trypanosoma cruzi
Test: Antitrypanosomal activity against Trypanosoma cruzi
Type: functional, organism-based
Settings: not given

Compound | EC50
COc1cc([C@@H]2O[C@@H](c3cc(OC)c(OCc4ccccc4)c(OC)c3)C(CO)=C2C)cc(OC)c1OC | 1.5 µM

Tested on: Trypanosoma cruzi
Test: Growth inhibition of Trypanosoma cruzi amastigotes at 20 ug/ml
Type: functional
Settings: read-out: GI

Compound | inhibition of growth at 20 µg/mL
NS(=O)(=O)c1ccc(-c2ccco2)cc1 | 70%
COc1ccc(-c2ccc(-c3ccc(OC)c(OC)c3)o2)cc1OC | 65%

Molecular target: Trypanothione reductase (Trypanosoma cruzi, UniProt P28593)
Test: (§3) Inhibition of Trypanosoma cruzi trypanothione reductase expressed in Escherichia coli BL21 (DE3) pre-incubated for 30 mins using TS2 substrate in presence of NADPH by colorimetric microplate assay
Settings: not given
Procedure, shortened: (§4)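 Recombinant T. cruzi TR expressed in E. coli BL21DE3 and affinity-purified. Assay: TcTR 5 m-unit, 40 mM HEPES pH 7.5, 0.15 mM NADPH, 1 mM EDTA, 1 µM TS2, compounds in DMSO (final 1% DMSO control). Pre-incubated 30 min at 27°C, then DTNB added, and A412 read every 5 min for 30 min.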

Chain of Trypanothione reductase (P28593 whole entry): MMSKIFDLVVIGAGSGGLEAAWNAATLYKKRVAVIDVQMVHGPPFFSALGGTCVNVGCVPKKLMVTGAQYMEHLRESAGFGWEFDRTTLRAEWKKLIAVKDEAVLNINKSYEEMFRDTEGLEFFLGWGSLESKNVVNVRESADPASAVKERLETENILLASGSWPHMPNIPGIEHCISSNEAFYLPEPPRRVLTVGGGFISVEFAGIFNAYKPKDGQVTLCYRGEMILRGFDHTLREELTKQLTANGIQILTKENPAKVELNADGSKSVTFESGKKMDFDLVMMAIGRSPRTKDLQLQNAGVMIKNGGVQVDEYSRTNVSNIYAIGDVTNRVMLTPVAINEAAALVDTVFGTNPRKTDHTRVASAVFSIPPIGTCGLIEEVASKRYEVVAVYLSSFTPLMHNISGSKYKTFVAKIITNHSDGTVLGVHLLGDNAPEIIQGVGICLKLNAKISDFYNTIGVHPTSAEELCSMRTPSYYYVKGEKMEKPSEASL

Compound | IC50
COc1ccc(-c2ccc(-c3ccccc3)o2)c(OC)c1 | 17.7 µM
COc1ccc(-c2ccc(-c3ccccc3)o2)cc1 | 7.4 µM
COc1cccc(-c2ccc(-c3ccccc3)o2)c1 | 8.9 µM
COc1ccc(-c2ccc(-c3ccccc3)o2)cc1OC | 19.2 µM

Molecular target: Trypanothione reductase (Trypanosoma cruzi) (UniProt P28593)
Test: as §3
Settings: not given
Procedure, shortened: as §4

Chain of Trypanothione reductase (Trypanosoma cruzi) (P28593 whole entry, looked up): as the sequence (P28593 whole entry) above

Compound | inhibition
COc1cc(OC)cc(-c2ccc(-c3ccccc3)o2)c1 | inactive

Tested on: Trypanosoma cruzi
Test: Antitrypanosomal activity against Trypanosoma cruzi Tulahuen trypomastigotes expressing beta-galactosidase gene incubated for 4 days by beta-galactosidase mediated CPRG substrate hydrolysis assay
Type: functional, organism-based
Settings: 96 h
Procedure, shortened: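 Tulahuen lacZ (β-galactosidase-expressing) cell-derived trypomastigotes, 5×10^5 per well, exposed 4 days at 37°C to serial concentrations 500 to 3.75 µM. Then PBS with 0.5% Triton X-100 and 100 µM CPRG was added, followed by 4 h at 37°C. Absorbance at 570 nm reflects viability. Run in duplicate. EC50 comes from dose-response curves.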

Compound | EC50 | IC50
COc1ccc(-c2ccc(-c3ccccc3)o2)c(OC)c1 | 1.12 µM | 1.12 µM
OC(CCC(O)c1ccccc1)c1ccccc1 (stereo unspecified) | 33.2 µM | 33.2 µM
COc1cc([C@@H]2O[C@@H](c3cc(OC)c(OC)c(OC)c3)[C@H](C)[C@H]2C)cc(OC)c1OC [GRANDISIN] | 28.6 µM | –
COc1ccc(C(O)CCC(O)c2ccccc2)cc1 (stereo unspecified) | 68.1 µM | 68.1 µM
COc1ccc(-c2ccc(-c3ccccc3)o2)cc1 | 4.75 µM | 4.75 µM
COc1cccc(C2CCC(c3ccccc3)O2)c1 (stereo unspecified) | 2.29 µM | 2.29 µM
COc1cc(OC)cc(C(O)C#CC(O)c2ccccc2)c1 (stereo unspecified) | 4.98 µM | 4.98 µM
COc1cc(C(=O)CCC(=O)c2ccccc2)cc(OC)c1OC | 36.9 µM | 36.9 µM
COc1cc(OC)cc(C(O)CCC(O)c2ccccc2)c1 (stereo unspecified) | 67.6 µM | 67.6 µM
O=C(CCC(=O)c1ccccc1)c1ccccc1 | 199 µM | 199 µM
COc1ccc(C2CCC(c3ccccc3)O2)cc1 (stereo unspecified) | 9.07 µM | 9.08 µM
COc1ccc(C(=O)CCC(=O)c2ccccc2)c(OC)c1 | 7.79 µM | 7.8 µM
COc1ccc(C(=O)CCC(=O)c2ccccc2)cc1OC | 36 µM | 36 µM
COc1cc(C(O)C#CC(O)c2ccccc2)cc(OC)c1OC (stereo unspecified) | 4.88 µM | 4.88 µM
COc1ccc([C@H]2O[C@@H](c3ccc(OC)c(OC)c3)[C@H](C)[C@H]2C)cc1OC [VERAGUENSIN] | 2.67 µM | –
COc1cc(C2CCC(c3ccccc3)O2)cc(OC)c1OC (stereo unspecified) | 26.2 µM | 26.2 µM
O=C(Cn1ccnc1[N+](=O)[O-])NCc1ccccc1 [BENZNIDAZOLE] | 1.65 µM | –
COc1ccc(C(O)C#CC(O)c2ccccc2)cc1 (stereo unspecified) | 14 µM | 14 µM
COc1cc(C(O)CCC(O)c2ccccc2)cc(OC)c1OC (stereo unspecified) | 77.5 µM | 77.4 µM

Compound | EC50 | IC50
COc1cc(OC)cc(C2CCC(c3ccccc3)O2)c1 (stereo unspecified) | 12.1 µM | 12.1 µM
COc1cc(OC)cc(-c2ccc(-c3ccccc3)o2)c1 | 0.01 µM | –
COc1cccc(C(O)C#CC(O)c2ccccc2)c1 (stereo unspecified) | 39.1 µM | 39.1 µM
OC(C#CC(O)c1ccccc1)c1ccccc1 (stereo unspecified) | 18.7 µM | 18.7 µM
COc1cccc(-c2ccc(-c3ccccc3)o2)c1 | 3.34 µM | 3.34 µM
COc1ccc(C(O)CCC(O)c2ccccc2)c(OC)c1 (stereo unspecified) | 19.9 µM | 19.9 µM
COc1cc(-c2ccc(-c3ccccc3)o2)cc(OC)c1OC | 29.1 µM | 29.1 µM
COc1ccc(C(O)C#CC(O)c2ccccc2)cc1OC (stereo unspecified) | 8.98 µM | 8.97 µM
COc1ccc(C(O)CCC(O)c2ccccc2)cc1OC (stereo unspecified) | 83.1 µM | 83.2 µM
COc1ccc(-c2ccc(-c3ccccc3)o2)cc1OC | 1.34 µM | 1.34 µM
c1ccc(C2CCC(c3ccccc3)O2)cc1 (stereo unspecified) | 37.3 µM | 37.3 µM
COc1cc(OC)cc(C(=O)CCC(=O)c2ccccc2)c1 | 1.69 µM | 1.69 µM
COc1cccc(C(=O)CCC(=O)c2ccccc2)c1 | 18.3 µM | 18.3 µM
COc1ccc(C2CCC(c3ccccc3)O2)cc1OC (stereo unspecified) | 24.6 µM | 24.6 µM
c1ccc(-c2ccc(-c3ccccc3)o2)cc1 | 21 µM | 21 µM
COc1ccc(C(=O)CCC(=O)c2ccccc2)cc1 | 15.9 µM | 15.9 µM
COc1ccc(C2CCC(c3ccccc3)O2)c(OC)c1 (stereo unspecified) | 0.75 µM | 0.75 µM
COc1cccc(C(O)CCC(O)c2ccccc2)c1 (stereo unspecified) | 193 µM | 193 µM
COc1ccc(C(O)C#CC(O)c2ccccc2)c(OC)c1 (stereo unspecified) | 37.9 µM | 37.8 µM
